Measurements as given in ChEMBL document CHEMBL1134394, “Synthesis and biological activity of aminoguanidine and diaminoguanidine analogues of the antidiabetic/antiobesity agent 3-guanidinopropionic acid” (2001).
Several values for one entry are separate records, joined by “and”; a condition that tells them apart may be missing. Equal entries are not always repeated.

Assays:
[1] = Inhibition of creatine transport was assessed from Percent inhibition of [C14] creatine uptake; type: functional; parameters: concentration or dose not given beside the values; conditions: dose or concentration not given here
[2] = target: Creatine kinase M-type (Homo sapiens) (UniProt P06732); test: Reaction rate of creatine kinase was determined (relative to creatine)
Sequence of Creatine kinase M-type (Homo sapiens) (P06732 whole entry): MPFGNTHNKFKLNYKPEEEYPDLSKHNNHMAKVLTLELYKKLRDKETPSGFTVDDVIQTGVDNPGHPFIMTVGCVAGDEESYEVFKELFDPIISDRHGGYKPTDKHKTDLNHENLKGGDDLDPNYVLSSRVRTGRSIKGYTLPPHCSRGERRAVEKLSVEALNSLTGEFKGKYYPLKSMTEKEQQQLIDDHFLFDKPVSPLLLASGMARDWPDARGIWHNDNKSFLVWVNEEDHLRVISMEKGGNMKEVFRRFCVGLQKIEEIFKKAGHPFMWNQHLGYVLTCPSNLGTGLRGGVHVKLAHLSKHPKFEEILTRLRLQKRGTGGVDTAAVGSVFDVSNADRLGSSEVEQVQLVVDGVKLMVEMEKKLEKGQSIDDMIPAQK

[3] = system: Mus musculus; test: Terminal body weight was determined in ob/ob mice after oral administration for two weeks (control = 53+/-1); type: functional
[4] = system: Mus musculus; test: Terminal fat body weight was determined in ob/ob mice after oral administration for two weeks (control = 28+/-0.9); type: functional
[5] = organism: Mus musculus; test: Average daily dose was determined in ob/ob mice(control=0); type: functional
[6] = system: Mus musculus; test: In vivo blood glucose was determined in obese,hyperglycemic,hyperinsulinemic,insulin-resistant KKAy mice after a dose of 500 mg/kg for 4 days; type: functional
In short: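 KKAy mice (obese, hyperinsulinemic) grouped into treated and control (n = 6) after pretest glucose on an Alpkem autoanalyzer. Compound given in food at 500 mg/kg for 4 days, then nonfasting blood glucose measured. Result expressed as treated/control (T/C). Wilcoxon rank-sum test applied when T/C < 0.80.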

[7] = system: Mus musculus; test: Average daily food consumption was determined in ob/ob mice after oral administration for two weeks (control = 90+/-3); type: functional
[8] = system: Mus musculus; test: Terminal lean body weight was determined in ob/ob mice after oral administration for two weeks (control = 25+/-1); type: functional
[9] = organism: Mus musculus; test: Initial blood glucose level was determined in ob/ob mice (control=228+/-19); type: functional
In short: (§1)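 ob/ob mice on Purina 5015 chow, given drug as admixture in milled chow for 14 days. Intake measured from food-bowl weight change. Blood from retro-orbital sinus, heparinized, kept on ice and analyzed promptly. Blood glucose measured before and after treatment. Group sizes 8–15, housed at 21 °C on 12 h light–dark cycle; two-way ANOVA, Student–Newman–Keuls post hoc.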

[10] = organism: Mus musculus; test: Initial body weight was determined in ob/ob mice (control=55+/-1); type: functional
[11] = system: Mus musculus; test: Terminal blood glucose level was determined in ob/ob mice after oral administration for two weeks (control = 226+/-29); type: functional; in short: as §1
[12] = In vivo blood glucose was determined in obese, hyperglycemic, hyperinsulinemic, insulin-resistant KKAy mice after a dose of 500 mg/kg for 4 days; type: functional, Mus musculus
[13] = target: Creatine kinase M-type (Homo sapiens) (UniProt P06732); test: Reaction rate of creatine kinase was determined at 50 mM concentration (relative to creatine)
[14] = system: Rhesus monkey; test: Fasting plasma insulin was determined in insulin-resistant Rhesus monkeys after a treatment sequence of placebo followed by a dose of 3 mg/kg/day; type: functional, organism-based; conditions: Cercopithecidae
In short: (§2)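 Ovariectomized female rhesus monkeys aged 15–30 y, with fasting insulin and glucose elevated over the colony norm. Compound dissolved in diet orange soda and drunk voluntarily from a syringe once daily at ~8:00 a.m. Sequence: placebo, 10 mg/kg/day, placebo, 3 mg/kg/day; placebo phases averaged. Overnight fast. Insulin by double-antibody RIA (guinea pig anti-human insulin, 125I-porcine insulin tracer, human insulin standard). Repeated-measures ANOVA, Tukey post hoc.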

[15] = system: Rhesus monkey; test: Fasting plasma glucose was determined in insulin-resistant Rhesus monkeys after a treatment sequence of placebo followed by a dose of 3 mg/kg/day; type: functional, organism-based; conditions: Cercopithecidae
In short: (§3)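 Insulin-resistant rhesus monkeys (ovariectomized females, 15–30 years) dosed orally once daily around 8 a.m., drug dissolved in diet orange soda and drunk voluntarily from a syringe tip. Sequence: placebo, 10 mg/kg/day, placebo, 3 mg/kg/day; placebo phases averaged. Meal tolerance test in conscious animals: glucose and insulin after overnight fast and for 3 h after a liquid meal. Insulin by double-antibody RIA (125I-porcine insulin tracer, human insulin standard); repeated-measures ANOVA, Tukey post hoc.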

[16] = system: Rhesus monkey; test: Fasting plasma insulin was determined in insulin-resistant Rhesus monkeys after a treatment sequence of placebo followed by a dose of 10 mg/kg/day; type: functional, organism-based; conditions: Cercopithecidae; in short: as §2
[17] = system: Rhesus monkey; test: Post-prandial plasma insulin was determined in insulin-resistant Rhesus monkeys after a treatment sequence of placebo followed by a dose of 3 mg/kg/day; type: functional, organism-based; conditions: Cercopithecidae; in short: as §3
[18] = system: Rhesus monkey; test: Post-prandial plasma insulin was determined in insulin-resistant Rhesus monkeys after a treatment sequence of placebo followed by a dose of 10 mg/kg/day; type: functional, organism-based; conditions: Cercopithecidae; in short: as §3
[19] = target: Creatine kinase M-type (Homo sapiens) (UniProt P06732); test: Reaction rate of creatine kinase activity is determined at 1 mM concentration
[20] = organism: Mus musculus; test: Average daily dose was determined in ob/ob mice(0); type: functional
[21] = target: Creatine kinase M-type (Homo sapiens) (UniProt P06732); test: Reaction rate of creatine kinase activity is determined at 100 mM concentration (relative to creatine)

N=C(NN)NNCC(=O)O
inhibition [1]: 26% | Reaction rate [2]: 0 | Body weight [3]: <43 g | Body weight [4]: <20 g | Dose [5]: 406 mg/kg | blood glucose treated/control ratio [6]: 0.69 | Food intake [7]: 81 g/kg | Body weight [8]: <22 g | Blood glucose [9]: 226 mg/dL | Body weight [10]: 52 g | Blood glucose [11]: <85 mg/dL

Cl.Cl.N=C(N)CNCCC(=O)O
MISS T/C [12]: 0.96

N=C(NN)NCC(=O)O
Body weight [3]: 46 g | Body weight [4]: 23 g | Dose [5]: 436 mg/kg | Food intake [7]: 87 g/kg | MISS T/C [12]: 0.51 | Body weight [8]: 23 g | Blood glucose [9]: 227 mg/dL | Body weight [10]: 52 g | Blood glucose [11]: 97 mg/dL

CN(C)CCNC(=NCC(=O)O)NCCN(C)C
MISS T/C [12]: 0.95

N=C(N)/N=C(\N)NCC(=O)O
MISS T/C [12]: 1.01

N=C(N)N(N)CC(=O)O
MISS T/C [12]: 1.04

Cl.Cl.N=C(CN)NCC(=O)O
MISS T/C [12]: 0.95

CC(C)NNC(=N)NNCC(=O)O
MISS T/C [12]: 0.9

Nc1nncc(O)n1
MISS T/C [12]: 0.98

N=C(N)N/N=C(/C(=O)O)c1ccccc1
MISS T/C [12]: 1.04

N=C(N)/N=C(\N)NCCC(=O)O
MISS T/C [12]: 0.88

CC(C)(C)OC(=O)NCC/N=C(\NN)NCC(=O)O
MISS T/C [12]: 0.81

C/C(=N\N=C(N)N)C(=O)O.Cl
MISS T/C [12]: 0.9

NN1CCNN=C1NCC(=O)O
MISS T/C [12]: 0.77

Cl.Cl.N/C(CNCCC(=O)O)=N\O
MISS T/C [12]: 1

CC1=NN=C(NCC(=O)O)NN1
MISS T/C [12]: 0.97

N=C(N)NNCCC(=O)O
MISS T/C [12]: 1.11

N=C(N)NNCC(=O)O
inhibition [1]: 36% | Reaction rate [13]: 0.24 | blood glucose treated/control ratio [6]: <0.61

NNC(=NCC(=O)O)NN
inhibition [1]: 88% | Reaction rate [2]: 0.1 | blood glucose treated/control ratio [6]: 0.23

N/N=C(\NN)N[C@H](C(=O)O)c1ccccc1
MISS T/C [12]: 1.06

N=C(NN)NCCCC(=O)O
MISS T/C [12]: 1.14

CN(/N=C/C(=O)O)C(=N)N
MISS T/C [12]: 0.95

N=C(N)C(=N)NCC(=O)O
MISS T/C [12]: 1.08

N=C(N)/N=C(\N)NCCS(=O)O
MISS T/C [12]: 0.92

CC(C)(C)OC(=O)NCCNC(=NCC(=O)O)NCCNC(=O)OC(C)(C)C
MISS T/C [12]: 0.9

COC(=O)/C=N/N=C(N)N
MISS T/C [12]: 1.16

CCOC(=O)CC/N=C(\N)N=C(N)N.Cl.Cl
MISS T/C [12]: 1.06

Cl.NCCNC(=NCC(=O)O)NCCN
MISS T/C [12]: 0.86

N=C(N)N/N=C/C(=O)O
MISS T/C [12]: <0.52

N=C(NCCN)NCC(=O)O
MISS T/C [12]: 0.99

C[C@H](N=C(NN)NN)C(=O)O
MISS T/C [12]: 0.57

N/N=C(\N)N(N)CC(=O)O
Plasma insulin [14]: 41 uU ml-1 | Plasma glucose [15]: 81 mg/dL and < 64 mg/dL | Reaction rate [2]: 0 | Body weight [3]: <44 g | Plasma insulin [16]: 35 uU ml-1 | Body weight [4]: <22 g | Dose [5]: 26 mg/kg | AUC [17]: 38 mU min dl-1 | blood glucose treated/control ratio [6]: <0.43 | Food intake [7]: <52 g/kg | Body weight [8]: <22 g | Blood glucose [9]: 228 mg/dL | AUC [18]: 30 mU min dl-1 | Body weight [10]: <59 g | Blood glucose [11]: <57 mg/dL

Cl.O=C(O)/C=N/Nc1ccccn1
MISS T/C [12]: <0.73

N/N=C(\NN)N[C@@H](Cc1ccccc1)C(=O)O
MISS T/C [12]: 0.88

CN1NC(=O)CN=C1NN
MISS T/C [12]: 1.16

N=C(N)/N=C(\N)NCCCC(=O)O
MISS T/C [12]: 1.05

CC(C)(C)OC(=O)NNC(=NCC(=O)O)NNC(=O)OC(C)(C)C
MISS T/C [12]: 0.86

CC/C(=N\N=C(N)N)C(=O)O.Cl
MISS T/C [12]: 0.77

O=C(O)CN=C(NCCO)NCCO
MISS T/C [12]: 1.07

N=C(N)NNC(Cc1ccccc1)C(=O)O (stereo not drawn)
MISS T/C [12]: 0.87

Nc1nncn1NCC(=O)O
MISS T/C [12]: 0.96

Nc1nccn1NCC(=O)O
MISS T/C [12]: 0.99

CNC(=N)N/N=C/C(=O)O
MISS T/C [12]: 0.94

O=C(O)/C=N/NC1=NCCN1
MISS T/C [12]: 1.01

Cl.Cl.N=C(N)CNCC(=O)O
MISS T/C [12]: 1.18

NNC(=NCCCC(=O)O)NN
MISS T/C [12]: 0.93

O=C(O)CNC1=NNC(=O)NN1
MISS T/C [12]: 1.04

Cl.Cl.N/C(CNCC(=O)O)=N\O
MISS T/C [12]: 0.88

Cl.Cl.N=C(N)C(=N)NCCC(=O)O
MISS T/C [12]: 1.1

Cl.NNC1=NC(=O)CNN1
MISS T/C [12]: 1

N=C(N)NNC(C(=O)O)c1ccccc1 (stereo not drawn)
MISS T/C [12]: 1.11

NNc1nncc(O)n1
MISS T/C [12]: 0.84

N/N=C(\NCCO)NCC(=O)O
MISS T/C [12]: 1.01

COC(=O)NNC(=NCC(=O)O)NNC(=O)OC
MISS T/C [12]: 0.92

N/C(=N/NCC(=O)O)N/N=C/c1ccccc1
MISS T/C [12]: 0.89

CCC(NN=C(N)N)C(=O)O (stereo not drawn)
MISS T/C [12]: 1.08

CCCCCC/C(=N\N=C(N)N)C(=O)O
MISS T/C [12]: 0.73

CN(NC(=NCC(=O)O)NN(C)C(=O)OC(C)(C)C)C(=O)OC(C)(C)C
MISS T/C [12]: 0.85

NC(=O)NNC(=NCC(=O)O)NNC(N)=O
MISS T/C [12]: 0.86

Cl.NC1=NC(=O)CNN1
MISS T/C [12]: 1.08

N/C(=N\N=C\C(=O)O)N/N=C/C(=O)O
MISS T/C [12]: 0.88

N=C(NN)NCCC(=O)O
MISS T/C [12]: 0.83

CC(C)[C@H](N=C(NN)NN)C(=O)O
MISS T/C [12]: 0.56

N=C(N)N/N=C(\Cc1ccccc1)C(=O)O
MISS T/C [12]: 0.68

CN(CC(=O)O)C(=N)N
inhibition [1]: 92% | Reaction rate [19]: 100

CC(=O)NNC(=NCC(=O)O)NNC(C)=O
MISS T/C [12]: 0.84

N/N=C(/NCC(=O)O)NNC(N)=O
MISS T/C [12]: 0.86

Cc1cc(C)n(NC(=NCC(=O)O)Nn2nc(C)cc2C)n1
MISS T/C [12]: 1

Cl.Cl.N=C(CN)NCCC(=O)O
MISS T/C [12]: 0.97

N/N=C(/NCC(=O)O)Nc1cc[nH]n1
MISS T/C [12]: 0.89

Cl.Cl.NCC(CN)CCC(=O)O
MISS T/C [12]: 0.84

N/C(=N/CC(=O)O)NO
MISS T/C [12]: 1.06

COC(=O)CC/N=C(\N)C(=N)N.Cl.Cl
MISS T/C [12]: 1

NNC(=NCCC(=O)O)NN
MISS T/C [12]: 0.78

COC(=O)CNN=C(N)N.Cl
MISS T/C [12]: 1.12

N=C(N)NCC(=O)O [GUANIDINO ACETATE]
MISS T/C [12]: <0.62

N/N=C(/NCC(=O)O)NNc1ccccn1
MISS T/C [12]: 0.91

C[C@@H](N=C(NN)NN)C(=O)O
MISS T/C [12]: 0.66

N=C(N)NCCC(=O)O [OMPENACLID]
inhibition [1]: 97% | Body weight [3]: 48 g | Body weight [4]: <24 g | Food intake [7]: 75 g/kg | Body weight [8]: 24 g | Blood glucose [9]: 229 mg/dL | Body weight [10]: 54 g | Dose [20]: 377 mg/kg | Reaction rate [21]: 2.4 | Blood glucose [11]: 147 mg/dL

N/N=C(/NCC(=O)O)NN1CCOCC1
MISS T/C [12]: 1

CN(C)/N=C(\NN)NCC(=O)O
MISS T/C [12]: 0.8

CC(C)=NNC(=N)NNCC(=O)O
MISS T/C [12]: 0.98
